Here are results for 22 molecules from ChEMBL document CHEMBL1765040, “Synthesis and antiviral activity of N9-[3-fluoro-2-(phosphonomethoxy)propyl] analogues derived from N6-substituted adenines and 2,6-diaminopurines” (Bioorg Med Chem, 2011).

Calls of active or inactive are those of the source. The calls are words filed in the database; no cut-off is given here. Where only a bound is given, the exact number is not on record here.

Data set [1] is described as follows: Cytotoxicity against human MT4 cells. It counts as cell-based.
In data set [2] the test system is Human immunodeficiency virus 1. Description: Antiviral activity against HIV1 infected in human MT4 cells assessed as inhibition of virus-induced cytopathicity. It counts as functional, organism-based. Conditions: Human immunodeficiency virus 1, MT4. (In general: Damage to the host cells serves as the signal in cytopathic effect assays.)
The test system of data set [3] is Moloney murine sarcoma virus. Put plainly: Antiviral against Moloney murine sarcoma virus infected in mouse C3H/3T3 cells assessed as inhibition of virus-induced cell transformation after 6 days post infection by microscopic analysis. As to conditions: C3H/3T3, 144 h. It counts as functional, organism-based. The method, boiled down:
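Murine embryo fibroblast C3H/3T3 monolayers infected with 75 focus-forming units of MSV, with test compound; transformation examined microscopically at day 6 postinfection. EC50 is the concentration inhibiting MSV-induced transformation by 50%.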

In data set [4] the test system is Human immunodeficiency virus 1. Description: Antiviral activity against HIV1 3B infected in human CEM cells assessed as inhibition of virus-induced syncytium formation after 4 to 5 days by microscopic analysis. It counts as functional, organism-based. As to conditions: Human immunodeficiency virus 1, 3B, CCRF-CEM. The method, boiled down:
(§1)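 CEM cells (~3 × 10^5 cells/mL) infected with 100 CCID50 per mL of HIV-1(IIIB) or HIV-2(ROD), with compound dilutions; 4–5 days at 37 °C, humidified CO2 atmosphere. Giant (syncytium) cell formation scored microscopically; EC50 is the concentration inhibiting giant cell formation by 50%.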

In data set [5] the test system is Human immunodeficiency virus 2. Description: Antiviral activity against HIV2 ROD infected in human CEM cells assessed as inhibition of virus-induced syncytium formation after 4 to 5 days by microscopic analysis. It counts as functional, organism-based. Conditions: Human immunodeficiency virus 2, ISOLATE ROD, CCRF-CEM. The method, boiled down:
as §1

A short description of data set [6]: Cytotoxicity against human CEM cells assessed as inhibition of cell proliferation after 72 hrs by coulter counter analysis. It counts as cell-based, CCRF-CEM. In a few lines: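 CEM cells, (5–7.5) × 10^4 per well, with test compound, grown 72 h at 37 °C in humidified CO2 atmosphere; cells counted by Coulter counter. IC50 is the concentration inhibiting proliferation by 50%.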

Data set [7] in a line: Cytotoxicity against human CEM cells assessed as minimum concentration required for morphological alteration by microscopic analysis. It counts as cell-based, CCRF-CEM.
Data set [8] addresses N6-methyl-AMP deaminase, ADAL (Homo sapiens) (UniProt Q6DHV7). Put plainly: Activity at human recombinant N6-methyl-AMP deaminase assessed as reaction rate after 60 mins by HPLC analysis.

Chain of N6-methyl-AMP deaminase, ADAL (Homo sapiens) (Q6DHV7 whole entry, looked up): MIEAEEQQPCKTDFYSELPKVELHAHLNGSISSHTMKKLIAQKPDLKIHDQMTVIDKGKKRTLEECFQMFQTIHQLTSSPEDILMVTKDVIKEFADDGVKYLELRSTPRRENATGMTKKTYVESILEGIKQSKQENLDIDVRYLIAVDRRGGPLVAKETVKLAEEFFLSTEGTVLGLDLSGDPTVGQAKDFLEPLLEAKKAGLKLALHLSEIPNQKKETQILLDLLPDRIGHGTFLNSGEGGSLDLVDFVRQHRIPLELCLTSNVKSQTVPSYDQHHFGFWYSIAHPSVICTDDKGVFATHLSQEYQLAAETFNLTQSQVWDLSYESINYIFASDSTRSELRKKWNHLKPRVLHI

In turn, `Nc1nc(N)c2ncn(C[C@@H](CF)OCP(=O)(O)O)c2n1` displayed a cytotoxic concentration (CC50) in data set [1] greater than 300 µM. Further, in data set [2], the 50% effective concentration (EC50) worked out at 15 µM.
As to `CCN(CC)c1nc(N)nc2c1ncn2C[C@H](CF)OCP(=O)(O)O`, the EC50 in data set [3], in data set [4] and in data set [5] was greater than 100 µM throughout. Also, the CC50 at 72 h in data set [6] was greater than 100 µM. Also, the MCC in data set [7] is greater than 100 µM.
In the case of `CCCNc1nc(N)nc2c1ncn2C[C@H](CF)OCP(=O)(O)O`, the figures for the EC50 in data set [3], in data set [4] and in data set [5] were greater than 100 µM, 41.4 µM and 22.4 µM, respectively. The Activity in data set [8] stood at 4.17 nmol/min/mg. The CC50 at 72 h in data set [6] was greater than 276 µM. In addition, in data set [7], the MCC was greater than 100 µM.
Turning to `CCCNc1nc(N)nc2c1ncn2C[C@@H](CF)OCP(=O)(O)O`, the EC50 in data set [3] is greater than 100 µM; in data set [4] it was greater than 276 µM; in data set [5], greater than 276 µM. In data set [8], the outcome was inactive. Further, in data set [6], the CC50 at 72 h was greater than 276 µM. The MCC in data set [7] is no less than 100 µM.
As to `CCN(CC)c1nc(N)nc2c1ncn2C[C@@H](CF)OCP(=O)(O)O`, the EC50 in data set [3], in data set [4] and in data set [5] was greater than 100 µM each time. Further, the CC50 at 72 h in data set [6] is greater than 100 µM. Moreover, the MCC in data set [7] is greater than 100 µM.
For `COCCNc1nc(N)nc2c1ncn2C[C@H](CF)OCP(=O)(O)O`, the concentration giving a half-maximal response (EC50) in data set [3], in data set [4] and in data set [5] was greater than 100 µM each time. In data set [6], the CC50 at 72 h is greater than 100 µM. Further, in data set [7], the MCC was greater than 100 µM.
As to `CN(C)c1nc(N)nc2c1ncn2C[C@H](CF)OCP(=O)(O)O`, the EC50 in data set [3] was greater than 20 µM; in data set [4], 51.7 µM; in data set [5] it was 103 µM. Besides, the Activity in data set [8] amounted to 23.6 nmol/min/mg. Moreover, in data set [6], the half-maximal cytotoxic concentration (CC50) at 72 h is greater than 287 µM. Also, the MCC in data set [7] was no less than 100 µM.
In the case of `Nc1nc(NC2CC2)c2ncn(C[C@@H](CF)OCP(=O)(O)O)c2n1`, the EC50 stood at 6.9 µM in data set [3], 25.5 µM in data set [4] and 11.1 µM in data set [5]. For the same molecule, the Activity in data set [8] stood at 1.98 nmol/min/mg. Besides, the CC50 at 72 h in data set [6] was greater than 278 µM. In data set [7], the MCC is greater than 100 µM.
Take `Nc1nc(N2CCCC2)c2ncn(C[C@@H](CF)OCP(=O)(O)O)c2n1`: the figures for the EC50 in data set [3], in data set [4] and in data set [5] were greater than 20 µM, greater than 100 µM and greater than 100 µM, respectively. Further, the CC50 at 72 h in data set [6] was greater than 100 µM. The MCC in data set [7] is no less than 100 µM.
`Nc1nc(O)c2ncn(C[C@@H](CF)OCP(=O)(O)O)c2n1` showed a cytotoxic concentration (CC50) in data set [1] of 103 µM. Moreover, the EC50 in data set [2] was found to be 3.9 µM.
In the case of `CN(C)CCNc1nc(N)nc2c1ncn2C[C@H](CF)OCP(=O)(O)O`, in data set [4], the EC50 is greater than 53 µM. The CC50 at 72 h in data set [6] was greater than 53 µM.
As to `CN(C)c1nc(N)nc2c1ncn2C[C@@H](CF)OCP(=O)(O)O`, the concentration for a half-maximal effect (EC50) in data set [3] is 45 µM; in data set [4], greater than 255 µM; in data set [5], 115 µM. Also, the Activity in data set [8] came out at 8.07 nmol/min/mg. Besides, in data set [6], the half-maximal cytotoxic concentration (CC50) at 72 h was greater than 255 µM. Also, in data set [7], the MCC is greater than 100 µM.
Regarding `COCCNc1nc(N)nc2c1ncn2C[C@@H](CF)OCP(=O)(O)O`, the concentration giving a half-maximal response (EC50) in data set [3], in data set [4] and in data set [5] was greater than 100 µM throughout. Also, in data set [6], the CC50 at 72 h was greater than 100 µM. The MCC in data set [7] is greater than 100 µM.
For `Nc1nc(N)c2ncn(C[C@H](CF)OCP(=O)(O)O)c2n1`, the CC50 in data set [1] is greater than 300 µM. Besides, the EC50 in data set [2] came to 4.3 µM.
The matching figures for `Nc1nc(O)c2ncn(C[C@H](CF)OCP(=O)(O)O)c2n1`: greater than 300 µM and 5.9 µM.
As for `C=CCNc1nc(N)nc2c1ncn2C[C@H](CF)OCP(=O)(O)O`, the concentration giving a half-maximal response (EC50) was found to be 69 µM in data set [3], 18 µM in data set [4] and 36 µM in data set [5]. Also, in data set [8], the Activity is 5.64 nmol/min/mg. Further, the CC50 at 72 h in data set [6] is greater than 278 µM. Moreover, in data set [7], the MCC was greater than 100 µM.
Regarding `C[C@H](Cn1cnc2c(N)ncnc21)OCP(=O)(O)O` [TENOFOVIR ANHYDROUS], the values for the EC50 in data set [4] and in data set [5] were 4.6 µM and 3.2 µM, respectively. Further, the CC50 at 72 h in data set [6] is greater than 250 µM. Also, in data set [7], the MCC is greater than 100 µM.
Take `Nc1nc(N2CCCC2)c2ncn(C[C@H](CF)OCP(=O)(O)O)c2n1`: the EC50 in data set [3], in data set [4] and in data set [5] was greater than 100 µM throughout. Also, in data set [6], the half-maximal cytotoxic concentration (CC50) at 72 h is greater than 100 µM. For the same molecule, the MCC in data set [7] is greater than 100 µM.
As to `Nc1ncnc2c1ncn2CCOCP(=O)(O)O` [ADEFOVIR], the figures for the half-maximal effective concentration (EC50) in data set [3], in data set [4] and in data set [5] were 2.1 µM, 7.4 µM and 7 µM, respectively. Besides, the cytotoxic concentration (CC50) at 72 h in data set [6] was no less than 250 µM. In addition, in data set [7], the MCC is no less than 100 µM.
With `C=CCNc1nc(N)nc2c1ncn2C[C@@H](CF)OCP(=O)(O)O`, the EC50 was greater than 100 µM in data set [3], greater than 247 µM in data set [4] and greater than 247 µM in data set [5]. For the same molecule, the result in data set [8] was inactive. The CC50 at 72 h in data set [6] is greater than 247 µM. In data set [7], the MCC is greater than 100 µM.
As to `CN(C)CCNc1nc(N)nc2c1ncn2C[C@@H](CF)OCP(=O)(O)O`, the EC50 in data set [3], in data set [4] and in data set [5] was greater than 100 µM throughout. Also, in data set [6], the CC50 at 72 h is greater than 100 µM. Also, the MCC in data set [7] was greater than 100 µM.
In the case of `Nc1nc(NC2CC2)c2ncn(C[C@H](CF)OCP(=O)(O)O)c2n1`, the EC50 is 50 µM in data set [3], 14.2 µM in data set [4] and 22.8 µM in data set [5]. For the same molecule, in data set [8], the Activity was found to be 64.5 nmol/min/mg. In addition, the half-maximal cytotoxic concentration (CC50) at 72 h in data set [6] was greater than 278 µM. In addition, the MCC in data set [7] was greater than 100 µM.

By CC50 is commonly meant the concentration giving 50% cytotoxicity. What is called EC50 is the midpoint of the concentration-response curve.
